pIC50, pKi: −log10 of the molar value.
What was measured:
Homo sapiens [1] = species: Homo sapiens; assay: Maximum Inhibition of anandamide transport(ANT) was determined against human lymphoma U937 cell at a dose of 50 uM; format: functional, U-937
In short: (§1)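 U937 cells (10^6/mL, RPMI 1640) preincubated 10 min at 37 °C with inhibitor, highest concentration tested 50 µM. Then [3H]anandamide 0.45 nM plus cold anandamide (100 nM final) added for 7 min. Stopped by GF/C filtration and washed with Krebs-HEPES; radioactivity counted. Nonspecific uptake measured at 4 °C. IC50 by curve fit; maximum inhibition is the % inhibition at 50 µM.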

[2] = target: T1, Fatty-acid amide hydrolase 1 (Rattus norvegicus) (UniProt P97612); assay: Inhibition of fatty acid amide hydrolase (FAAH) in rat brain homogenates; format: tissue-based
T1 sequence (whole entry): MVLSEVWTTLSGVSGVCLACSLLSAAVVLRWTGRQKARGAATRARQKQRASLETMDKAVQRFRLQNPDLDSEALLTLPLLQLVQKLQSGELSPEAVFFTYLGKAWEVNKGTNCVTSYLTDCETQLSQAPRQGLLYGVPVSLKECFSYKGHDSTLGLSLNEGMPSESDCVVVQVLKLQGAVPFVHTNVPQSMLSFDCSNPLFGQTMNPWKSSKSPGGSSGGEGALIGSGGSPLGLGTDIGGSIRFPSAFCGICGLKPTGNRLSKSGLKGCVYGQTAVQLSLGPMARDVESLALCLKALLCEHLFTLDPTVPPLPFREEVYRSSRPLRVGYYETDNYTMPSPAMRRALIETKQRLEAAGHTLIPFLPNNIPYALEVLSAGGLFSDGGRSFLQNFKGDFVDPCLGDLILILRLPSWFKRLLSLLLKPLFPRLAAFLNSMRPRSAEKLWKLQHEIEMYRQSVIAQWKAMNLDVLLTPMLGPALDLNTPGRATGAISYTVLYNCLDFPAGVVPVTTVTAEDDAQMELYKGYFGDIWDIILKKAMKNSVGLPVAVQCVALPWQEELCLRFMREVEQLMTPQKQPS
In short: (§2)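 Rat brain homogenate without cerebellum, in 10 mM Tris-HCl/1 mM EDTA pH 7.6, incubated 10 min at 37 °C with compound (ethanol carrier). Substrate: anandamide 2 µM final with trace [3H]anandamide labelled in the ethanolamine, plus BSA. Stopped on ice with chloroform/methanol; [3H]ethanolamine in the aqueous phase counted. Eight concentrations from 0.5 to 100 µM, at least three experiments.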

[3] = target: T2, Fatty-acid amide hydrolase 1 (Rattus norvegicus, UniProt P97612); assay: Inhibition of fatty acid amide hydrolase (FAAH) was determined using rat brain homogenates as the enzyme source and [3H]anandamide as substrate; format: tissue-based; in short: as §2
T2 sequence (P97612 whole entry): T1 sequence (whole entry)

[4] = target: Transient receptor potential cation channel subfamily V member 1 (Rattus norvegicus, UniProt O35433); assay: Binding affinity against vanilloid receptor 1 (VR1) using [3H]RTX in rat spinal cord membranes; format: cell membranes, Membrane
Chain of Transient receptor potential cation channel subfamily V member 1 (O35433 whole entry): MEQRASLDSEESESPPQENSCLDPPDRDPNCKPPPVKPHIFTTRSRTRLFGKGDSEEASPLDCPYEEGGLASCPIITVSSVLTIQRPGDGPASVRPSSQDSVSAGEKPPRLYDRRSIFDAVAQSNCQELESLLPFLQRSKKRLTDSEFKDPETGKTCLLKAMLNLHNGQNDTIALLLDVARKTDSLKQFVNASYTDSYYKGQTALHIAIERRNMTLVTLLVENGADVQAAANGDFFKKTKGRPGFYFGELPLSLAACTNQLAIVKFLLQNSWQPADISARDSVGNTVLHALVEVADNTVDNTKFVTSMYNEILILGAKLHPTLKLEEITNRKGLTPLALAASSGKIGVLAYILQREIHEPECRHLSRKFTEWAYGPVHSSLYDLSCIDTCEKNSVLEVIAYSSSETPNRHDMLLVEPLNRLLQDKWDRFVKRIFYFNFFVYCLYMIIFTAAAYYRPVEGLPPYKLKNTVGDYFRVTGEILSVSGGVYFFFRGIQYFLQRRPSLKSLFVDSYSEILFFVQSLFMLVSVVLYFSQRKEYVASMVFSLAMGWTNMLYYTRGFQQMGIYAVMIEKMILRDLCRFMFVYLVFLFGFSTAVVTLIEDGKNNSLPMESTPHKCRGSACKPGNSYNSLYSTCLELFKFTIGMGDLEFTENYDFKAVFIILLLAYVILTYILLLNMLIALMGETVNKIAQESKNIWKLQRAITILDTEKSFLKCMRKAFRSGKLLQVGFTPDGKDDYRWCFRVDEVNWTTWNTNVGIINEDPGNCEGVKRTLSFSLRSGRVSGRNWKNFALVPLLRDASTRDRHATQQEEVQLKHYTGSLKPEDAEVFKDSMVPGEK
In short: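 Rat spinal cord membranes (about 1 mg/mL protein) in HEPES/sucrose buffer pH 7.4 with 0.25 mg/mL BSA. Incubated 60 min at 37 °C with 25 pM [3H]RTX plus competitor; nonspecific binding defined with 1 µM RTX. Stopped on ice, α1-acid glycoprotein added, membranes pelleted and counted. Ki by Cheng-Prusoff. Two to four experiments in triplicate.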

Homo sapiens [5] = species: Homo sapiens; assay: Inhibition of [3H]anandamide transport(ANT) in human lymphoma U937 cell; format: functional; details: U-937; in short: as §1
Cannabinoid receptor 1 = Cannabinoid receptor 1 (Rattus norvegicus, UniProt P20272); assay: Binding affinity against G protein coupled Cannabinoid receptor 1 using [3H]WIN-55212-2 in rat cerebellum membranes; format: cell membranes, Membrane
Chain of Cannabinoid receptor 1 (P20272 whole entry): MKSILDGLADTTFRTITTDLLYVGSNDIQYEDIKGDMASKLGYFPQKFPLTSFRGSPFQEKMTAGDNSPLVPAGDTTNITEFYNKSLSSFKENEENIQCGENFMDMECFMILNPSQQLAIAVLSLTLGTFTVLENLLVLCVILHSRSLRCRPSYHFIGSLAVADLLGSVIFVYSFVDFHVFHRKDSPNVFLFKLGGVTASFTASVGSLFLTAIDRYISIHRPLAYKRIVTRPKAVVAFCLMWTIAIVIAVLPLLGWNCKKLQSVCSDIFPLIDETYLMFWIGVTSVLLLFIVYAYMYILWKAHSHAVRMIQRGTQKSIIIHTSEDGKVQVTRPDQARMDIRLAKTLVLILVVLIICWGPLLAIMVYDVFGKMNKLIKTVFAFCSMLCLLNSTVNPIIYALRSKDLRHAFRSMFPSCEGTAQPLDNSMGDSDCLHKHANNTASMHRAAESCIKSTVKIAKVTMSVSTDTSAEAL
In short: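 Rat cerebellum membranes washed in 50 mM Tris-HCl pH 7.4, resuspended at about 2 mg/mL protein. Incubated 90 min at 30 °C with 0.5 nM [3H]WIN55212-2 plus competitor in Tris/EDTA/MgCl2/5 mg/mL BSA buffer. Nonspecific binding defined with 10 µM SR141716A. Bound ligand separated by GF/C filtration and counted by scintillation. IC50 from curve fit, Ki by Cheng-Prusoff. Two to four experiments in triplicate.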

Cannabinoid receptor 2 = Cannabinoid receptor 2 (Homo sapiens, UniProt P34972); assay: Binding affinity against G protein coupled human Cannabinoid receptor 2 using [3H]CP-55940 in HEK293 EBNA transfected cells; format: cell-based
Chain of Cannabinoid receptor 2 (P34972 whole entry): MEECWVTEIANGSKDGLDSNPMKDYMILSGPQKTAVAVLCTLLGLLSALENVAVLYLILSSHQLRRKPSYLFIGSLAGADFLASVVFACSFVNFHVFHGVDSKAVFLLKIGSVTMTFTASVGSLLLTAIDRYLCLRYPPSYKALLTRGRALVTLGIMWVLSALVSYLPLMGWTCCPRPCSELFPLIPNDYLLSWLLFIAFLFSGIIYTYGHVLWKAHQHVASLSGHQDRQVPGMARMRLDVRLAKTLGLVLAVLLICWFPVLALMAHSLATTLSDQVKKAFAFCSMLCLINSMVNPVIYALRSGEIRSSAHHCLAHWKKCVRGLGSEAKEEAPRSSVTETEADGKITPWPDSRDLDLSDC
In short: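 Incubated 90 min at 30 °C with 0.3 nM [3H]CP55940 plus competitor. Filtered and counted by scintillation. IC50 from curve fit, Ki by Cheng-Prusoff. Two to four experiments in triplicate.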

[6] = target: T1, Fatty-acid amide hydrolase 1 (Rattus norvegicus); assay: Maximum Inhibition of fatty acid amide hydrolase (FAAH) was determined using rat brain homogenates at 100 uM
In short: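 Rat brain (minus cerebellum) homogenate in 10 mM Tris-HCl, 1 mM EDTA, pH 7.6, incubated 10 min at 37 °C with test agent or ethanol carrier. Substrate: 2 µM final anandamide with trace [3H]anandamide (ethanolamine label), 1% fatty acid free BSA. Stopped on ice plus chloroform/methanol. Aqueous-phase [3H]ethanolamine counted by scintillation. Inhibition read at 100 µM where IC50 fit failed.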

Compound | Max inhibition (Homo sapiens [1]) | Max inhibition [2] | pIC50 [3] | pKi [4] | pIC50 (Homo sapiens [5]) | pKi (Cannabinoid receptor 1) | pKi (Cannabinoid receptor 2) | Max inhibition [6]
CCCCC/C=C\C/C=C\C/C=C\C/C=C\CCCC(=O)Nc1ccc(O)cc1 | >85% | 100% | 5.43 | – | – | – | – | –
CCCCC/C=C\C/C=C\C/C=C\C/C=C\CCCC(=O)NC(C)Cc1cccs1 (centres undefined) | 66% | 36% | 4.82 | > 5.30 | 4.66 | < 6.00 | < 6.00 | –
CCCCC/C=C\C/C=C\C/C=C\C/C=C\CCCC(=O)NCc1ccsc1 | >85% | 76% | 4.92 | < 5.30 | 5.30 | < 6.00 | < 6.00 | –
CCCCC/C=C\C/C=C\C/C=C\C/C=C\CCCC(=O)O[C@@H](C)c1ccco1 | 55% | – | < 3.92 | < 5.30 | – | < 6.00 | < 5.30 | 24%
CCCCC/C=C\C/C=C\C/C=C\C/C=C\CCCC(=O)OCC1CCCO1 (centres undefined) | >85% | 23% | < 3.92 | – | – | < 5.30 | < 5.30 | –
CCCCC/C=C\C/C=C\C/C=C\C/C=C\CCCC(=O)OCc1ccoc1 | >85% | 100% | 3.99 | – | – | < 5.30 | < 5.30 | –
CCCCC/C=C\C/C=C\C/C=C\C/C=C\CCCC(=O)NCc1cccs1 | >85% | 100% | 3.95 | – | – | – | < 5.00 | –
CCCCC/C=C\C/C=C\C/C=C\C/C=C\CCCC(=O)OCCc1ccsc1 | 75% | 100% | 4.55 | < 5.30 | 4.59 | < 6.00 | < 5.30 | –
CCCCC/C=C\C/C=C\C/C=C\C/C=C\CCCC(=O)NCc1ccoc1 | >85% | 100% | 4.52 | – | – | 5.33 | – | –
CCCCC/C=C\C/C=C\C/C=C\C/C=C\CCCC(=O)NCCc1ccoc1 | >85% | – | – | < 5.30 | 5.48 | < 6.00 | 6.40 | –
CCCCC/C=C\C/C=C\C/C=C\C/C=C\CCCC(=O)N(Cc1cccs1)Cc1cccs1 | >85% | – | – | < 5.30 | 4.80 | < 6.00 | < 6.00 | –
CCCCC/C=C\C/C=C\C/C=C\C/C=C\CCCC(=O)NC(C)c1ccco1 (centres undefined) | >85% | 75% | 4.44 | < 5.30 | 4.68 | < 5.30 | < 5.30 | –
CCCCC/C=C\C/C=C\C/C=C\C/C=C\CCCC(=O)OCc1cccs1 | – | 80% | 4.92 | – | – | < 5.30 | < 5.30 | –
CCCCC/C=C\C/C=C\C/C=C\C/C=C\CCCC(=O)NCc1ccco1 | >85% | 100% | 4.47 | – | – | < 5.30 | < 5.30 | –
CCCCC/C=C\C/C=C\C/C=C\C/C=C\CCCC(=O)NCCc1cccs1 | >85% | 100% | 3.99 | < 5.30 | 4.72 | 5.52 | < 6.00 | –
CCCCC/C=C\C/C=C\C/C=C\C/C=C\CCCC(=O)OCc1ccsc1 | >85% | 100% | 4.08 | – | – | < 5.30 | < 5.30 | –
CCCCC/C=C\C/C=C\C/C=C\C/C=C\CCCC(=O)OCc1ccco1 | >85% | 100% | 4.28 | – | – | < 5.30 | < 5.30 | –
CCCCC/C=C\C/C=C\C/C=C\C/C=C\CCCC(=O)OCC1CCOC1 (centres undefined) | >85% | 100% | 3.95 | – | – | < 5.30 | < 5.00 | –
CCCCC/C=C\C/C=C\C/C=C\C/C=C\CCCCNCc1ccoc1 | >85% | 57% | 4.54 | < 5.30 | – | < 6.00 | < 6.00 | –
CCCCC/C=C\C/C=C\C/C=C\C/C=C\CCCC(=O)NCC1CCCO1 (centres undefined) | >85% | 47% | 4.36 | – | – | < 5.30 | < 5.30 | –
CCCCC/C=C\C/C=C\C/C=C\C/C=C\CCCC(=O)NCc1cccn1C | >85% | – | – | – | – | – | – | –
CCCCC/C=C\C/C=C\C/C=C\C/C=C\CCCC(=O)SCc1ccco1 | >85% | 36% | < 3.92 | < 5.30 | 5.05 | < 5.30 | < 5.30 | –
CCCCC/C=C\C/C=C\C/C=C\C/C=C\CCCC(=O)NC(C)Cc1ccsc1 (centres undefined) | 78% | 37% | < 3.92 | > 5.30 | 4.68 | < 6.00 | < 6.00 | –
CCCCC/C=C\C/C=C\C/C=C\C/C=C\CCCC(=O)NCCc1ccsc1 | 60% | – | – | > 5.30 | 5.89 | < 6.00 | < 6.00 | –
CCCCC/C=C\C/C=C\C/C=C\C/C=C\CCCC(=O)OCCc1cccs1 | >85% | 68% | 4.62 | < 5.30 | 4.92 | < 6.00 | < 5.30 | –
